The values below come from paper PMC3640569 (Food biophysics, 2012).

For data set [1] the following is noted: rat, 2 to 9 mg per day in a 71 kcal per day diet; cited from earlier work.
For data set [2] the following is noted: cited from earlier work.
The nature of the next data set: Theoretical prediction. The essentials: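 Calculated, not measured: maximum PMF dissolvable in the oil-water system at equilibrium was derived with a mass-balance equation (Eq. 1). Inputs were the masses of solute, oil and water and the experimentally measured saturation concentrations of PMF in each carrier oil (thermal quenching) and in buffer (solvent injection), assuming oil-water partitioning.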

Data set [3] can be described thus: Aqueous phase solubility of PMF. The data set is classed as physicochemical. An outline of the steps: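 Solvent injection: 1 % PMF in DMSO was injected into aqueous solutions of water-soluble polymers (0–5 %) or polymer-free buffer, giving a final 56 µM PMF. Mixtures were stirred at 120 rpm for 72 h at 25 °C, then centrifuged (4000 rpm, 15 min) to remove crystals. Supernatant PMF was read by UV-vis at 330 nm against a calibration curve. Runs were done in duplicate or triplicate and reported as mean ± SD.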

Data set [4] can be described thus: Organic phase solubility of PMF. The data set is classed as physicochemical. An outline of the steps:
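Thermal quenching: weighed PMF was stirred into MCT or LCT (corn oil) for 1 h at 90–100 °C, cooled to 25 °C and held up to 72 h. Crystals were inspected visually and by optical microscopy. Saturation concentration was the mean of four measurements at the highest PMF loadings.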

Data set [5] in a line: Solubility of PMF in simulated small intestinal fluids. The data set is classed as physicochemical. The note with it: 0.05 % PVA or HPMC in SSIF. An outline of the steps:
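PMF in DMSO was mixed with buffer, fasted SSIF or fed SSIF (150 mM NaCl, 10 mM CaCl₂, 15 mg/mL bile, 2.4 mg/mL lipase), with or without 0.05 % PVA or HPMC. Samples were stirred constantly for 72 h at 37 °C and centrifuged to remove crystals. Soluble PMF in the supernatant was measured by UV-vis at 330 nm.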

A further data set in a line: In vitro digestion model. In kind it is in vitro ADME. The note with it: 20 wt% MCT nanoemulsion, 2.8 mM PMF, Fa-SSIF. The essentials:
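A nanoemulsion (20 wt% MCT, 2 wt% Tween 20, 2.8 mM PMF) was added to fasted SSIF (100 mM NaCl, 5 mM CaCl₂, 5 mg/mL bile extract, 0.6 mg/mL lipase, 5 mM phosphate). It was equilibrated 10 min to 37 °C at pH 7.00, and lipolysis was started with pancreatic extract. pH was held by pH-stat with 2 M NaOH. Timed samples were stopped with 4-BBBA and centrifuged (4000 rpm, 30 min, RT). The supernatant micelle phase was diluted 1:10 in DMSO and read at 330 nm. Done in triplicate.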

Data set [6] can be described thus: Oil-water partition coefficient estimated from saturation concentrations. The data set is classed as physicochemical.
A short description of data set [7]: Encapsulation of PMF in oil-in-water nanoemulsions. The data set is classed as physicochemical. The essentials:
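Oil phase was 1 wt% PMF dissolved in MCT at 90–100 °C. Aqueous phase was 2 wt% Tween 20 in 5 mM phosphate, pH 7.0. Both were kept above 50 °C, blended 2 min, then given five microfluidizer passes at 12,000 psi. Oil content was 2.5–20 % at a PMF:oil ratio of 1:100 (initial 0.56–5.6 mM). After storage, dispersed and total PMF (remixed sample) were measured by UV-vis at 330 nm.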

Converted amounts (≈) assume the structure as drawn. “And” between values parts separate entries of the source, which are not always exact repeats. Equal values may be shown once. “Also recorded” adds a separate entry of the source.

In the case of `COc1ccc(-c2cc(=O)c3c(OC)c(OC)c(OC)c(OC)c3o2)cc1OC` [nobiletin], the anti-carcinogenic effect entry in data set [1] is “significant anti-carcinogenic effect”.

For orientation: kinetic solubility means the concentration staying in solution when a stock, usually in DMSO, is diluted into the medium. The solubility is the concentration that dissolves in the medium under given conditions. A low value points to a poorly soluble substance. Turning to `COc1ccc(-c2cc(=O)c3c(O)c(OC)c(OC)c(OC)c3o2)cc1` [PMF, 5-hydroxy-6,7,8,4'-tetramethoxy-flavone], in [2], the “reported saturation level in pure water” value is “≈ 0.9 µM”. Also, the “soluble PMF at saturation predicted using Eq. 1” value in the data set “Theoretical prediction” (2.5 % fat MCT nanoemulsion) is on record as 0.15 mM; in “Theoretical prediction” (5 % fat MCT nanoemulsion) it was 0.31 mM; in the data set “Theoretical prediction” (10 % fat MCT nanoemulsion), 0.61 mM; in the data set “Theoretical prediction” (20 % fat MCT nanoemulsion) it was 1.22 mM. In addition, the “saturation concentration calculated using Eq. 1” value in the data set “Theoretical prediction” (20 wt% LCT nanoemulsion) is 0.84 mM. Also, the “PMF solubilized per 100 g of solution” value in [3] (0.5 % HPMC aqueous phase) is recorded as “about 0.36 mg per 100 g”. Also, the “increase in PMF concentration in aqueous phase by water-soluble polymers” value in [3] (certain types and amounts of polymer (HPMC, PVA)) is roughly 10 fold. For the same molecule, the “saturation concentration in water / buffer solution” value in data set [3] (no polymer, 25 °C, 72 h) was 0.93 µM and ≈ 0.93 µM. In addition, the “effect of polymer on aqueous solubility” value in data set [3] (polyethylene glycol (PEG)) and in data set [3] (β-cyclodextrin (CD)) was “ineffective at increasing solubility; also recorded: little effect” each time. The molecule further registered a solubility (kinetic) at 72 h in data set [3] (pure buffer solution, 25 °C, aqueous buffer, kinetic from dmso stock) of 0.33 µg/mL (≈ 0.921 µM). The “saturation concentration in the oil phase (CSO*)” value in data set [4] (LCT) was “around 1.55 mg/mL”; in data set [4] (LCT (corn oil), 25 °C, 72 h storage), 4.2 mM and 4.2 ± 0.4 mM; in data set [4] (MCT) it was roughly 2.2 mg/mL. The molecule further gave a solubility at 72 h in [4] (oil phases (LCT, MCT), 25 °C, oil or lipid, thermodynamic from solid) of 4 to 6 mM (≈ 1430 to 2150 µg/mL). Moreover, in [5], the “effect of water-soluble polymers on solubility in SSIFs” value is on record as “little influence”. Moreover, the figures for the “concentration of PMF in the micelle phase” value in the data set “In vitro digestion model” (after 3 min digestion) and in “In vitro digestion model” (after 120 min digestion) were “around 3 µM” and “around 16 µM”, respectively. Further, the “oil-water partition coefficient KOW (=CSO*/CSW*)” value in data set [6] (LCT / buffer) is “about 4,520”; in data set [6] (MCT / buffer), ~6,560. Also, the encapsulation efficiency in [7] (2.5 % fat (MCT), 20 days storage) is on record as 21%; in [7] (5 % fat (MCT), 20 days storage) it was 21%; in data set [7] (10 % fat (MCT), 20 days storage) it was 20%; in data set [7] (20 % fat (MCT), 20 days storage), 42%; in data set [7] (20 wt% LCT, initial PMF 5.6 mM, 72 h) it was “around 48%”; in data set [7] (20 wt% MCT, initial PMF 5.6 mM, 72 h) it was roughly 69%. The molecule further showed an encapsulation efficiency in data set [7] (20 wt% oil (LCT or MCT), initial PMF 0.56, 1.4 and 2.8 mM, 72 h) of 75 to 100%. Also, the “encapsulated PMF in nanoemulsion” value in [7] (2.5 % fat (MCT), initial 0.56 mM PMF, 20 days storage) is on record as “≈ 0.12 mM”; in data set [7] (5 % fat (MCT), initial 1.4 mM PMF, 20 days storage), roughly 0.29 mM; in data set [7] (10 % fat (MCT), initial 2.8 mM PMF, 20 days storage), roughly 0.55 mM; in data set [7] (20 % fat (MCT), initial 5.6 mM PMF, 20 days storage) it was roughly 2.33 mM.
